ChEMBL document CHEMBL4387738 (Bioorg Med Chem Lett, 2019)
Each block holds one molecule with its values, some of them ahead of it. Activity calls are given as the source filed them. The calls are words filed in the database; no cut-off is given here.

Assays:
HCT-116 [1] = experiment: Induction of apoptosis in human HCT116 cells assessed as late apoptotic cells at 5 to 25 uM incubated for 24 hrs by Annexin-V-FITC/propidium iodide staining based flow cytometric method relative to taxol; format: functional, cell-based
Method in brief: (§1)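 HCT116 cells exposed to 5, 10 or 25 μM for 24 h, then stained with annexin V and propidium iodide and analysed by flow cytometry. DMSO was the negative control and Taxol the apoptosis control. Total apoptosis counted all annexin V-positive cells, early apoptosis was annexin V-positive/PI-negative, and late apoptosis was annexin V/PI double-positive.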

[2] = biological target: Endoplasmic reticulum chaperone BiP (Homo sapiens) (UniProt P11021); experiment: Inhibition of GRP78 (26 to 636 residues) (unknown origin) expressed in Escherichia coli BL21 DE3 cells pre-incubated for 10 mins before FITC-NRLLLTG fluorescent peptide addition in presence of 20 uM ADP followed by further incubation for 2 hrs by fluorescence polarization assay
Method in brief: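 Fluorescence polarization competition assay in 384-well format. Full-length GRP78 (0.75 μM) was held in the ADP-bound closed state with FITC-NRLLLTG (100 nM), and loss of polarization was read. DMSO was the negative control and heat-denatured GRP78 the positive control. IC50 was taken from a 10-point dose response.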

[3] = Inhibition of bacterial DnaK pre-incubated for 10 mins before FITC-NRLLLTG fluorescent peptide addition in presence of 20 uM ADP followed by further incubation for 2 hrs by fluorescence polarization assay; set-up: species or system Bacteria
Method in brief: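 Repeat of the GRP78 fluorescence-polarization substrate-binding assay with the bacterial HSP70 DnaK in place of GRP78. The FITC-NRLLLTG peptide binds the substrate-binding domain in the ADP-bound closed state, raising polarization; inhibitors keep polarization low. Compound was tested in dose response and the IC50 derived. DnaK construct and concentration are not given.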

HCT-116 [4] = experiment: Induction of apoptosis in human HCT116 cells assessed as increase in early apoptotic cells at 5 to 25 uM incubated for 24 hrs by Annexin-V-FITC/propidium iodide staining based flow cytometric method relative to taxol; format: functional, cell-based; method in brief: as §1
HCT-116 [5] = experiment: Induction of apoptosis in human HCT116 cells assessed as apoptotic cells at 10 uM incubated for 24 hrs by Annexin-V-FITC/propidium iodide staining based flow cytometric method relative to taxol; format: functional, cell-based; method in brief: as §1
HCT-116 [6] = experiment: Induction of apoptosis in human HCT116 cells assessed as increase in apoptotic cells at 25 uM incubated for 24 hrs by Annexin-V-FITC/propidium iodide staining based flow cytometric method relative to taxol; format: functional, cell-based; method in brief: as §1
HCT-116 [7] = experiment: Induction of apoptosis in human HCT116 cells at 5 to 25 uM incubated for 24 hrs by Annexin-V-FITC/propidium iodide staining based flow cytometric method; format: functional, cell-based; method in brief: as §1
HCT-116 [8] = experiment: Induction of apoptosis in human HCT116 cells 25 uM incubated for 16 to 48 hrs by Annexin-V-FITC/propidium iodide staining based flow cytometric method; format: functional, cell-based; settings: TDE = time-dependent effect
Method in brief: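 Time course in HCT116 cells. After treatment, cells were stained with annexin V and propidium iodide and analysed by flow cytometry. Early apoptosis was scored as annexin V+/PI−, late apoptosis as annexin V+/PI+. DMSO served as the negative control and Taxol as the apoptosis control.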

HCT-116 [9] = experiment: Induction of autophagy in human HCT116 cells assessed as reduction in p62 level at 2 to 10 uM after 16 hrs by Western blot analysis
HCT-116 [10] = experiment: Induction of autophagy in human HCT116 cells assessed as increase in LC3-2 level at 2 to 10 uM after 16 hrs by Western blot analysis
HCT-116 [11] = experiment: Induction of autophagy in human HCT116 cells assessed as reduction in LC3-1 level at 2 to 10 uM after 16 hrs by Western blot analysis

Sequence of Endoplasmic reticulum chaperone BiP (Homo sapiens) (P11021 whole entry, the tested form may be a part): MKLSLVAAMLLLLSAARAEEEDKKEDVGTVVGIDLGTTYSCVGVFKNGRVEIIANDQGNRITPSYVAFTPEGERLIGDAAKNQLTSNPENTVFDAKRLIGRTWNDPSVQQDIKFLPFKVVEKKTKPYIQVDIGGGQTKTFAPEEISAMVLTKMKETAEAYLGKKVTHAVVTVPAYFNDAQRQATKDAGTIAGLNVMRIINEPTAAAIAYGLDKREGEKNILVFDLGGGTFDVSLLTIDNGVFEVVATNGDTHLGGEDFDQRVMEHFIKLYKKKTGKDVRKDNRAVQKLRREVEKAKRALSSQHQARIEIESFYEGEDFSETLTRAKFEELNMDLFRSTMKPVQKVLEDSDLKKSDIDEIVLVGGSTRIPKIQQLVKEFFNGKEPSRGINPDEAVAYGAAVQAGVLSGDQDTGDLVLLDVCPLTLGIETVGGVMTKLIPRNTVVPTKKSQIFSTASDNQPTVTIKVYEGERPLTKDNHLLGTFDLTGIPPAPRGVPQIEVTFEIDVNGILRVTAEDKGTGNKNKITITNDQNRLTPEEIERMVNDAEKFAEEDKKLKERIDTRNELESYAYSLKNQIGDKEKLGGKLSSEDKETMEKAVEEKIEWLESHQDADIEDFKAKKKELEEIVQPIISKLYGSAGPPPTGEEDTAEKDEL

Compound: CC(=O)O[C@H]1C(=O)[C@@]2(C)[C@H]([C@H](OC(=O)c3ccccc3)[C@]3(O)C[C@H](OC(=O)[C@H](O)[C@@H](NC(=O)c4ccccc4)c4ccccc4)C(C)=C1C3(C)C)[C@]1(OC(C)=O)CO[C@@H]1C[C@@H]2O
Activity (HCT-116 [1]): Active

Compound: Oc1c(Cl)cc(Cl)cc1Cc1cc(Cl)cc(Cl)c1O
inhibition [2]: Active

Compound: Oc1c(Cl)cc(Cl)cc1Sc1cc(Cl)cc(Cl)c1O
inhibition [2]: Active

Further lines, with some results ahead:

inhibition [2]: Active
Compound: Oc1c(Cl)cc(Cl)c(Cl)c1Sc1c(O)c(Cl)cc(Cl)c1Cl

inhibition [2]: Dose-dependent effect
IC50 [3]: 51.6 µM
Compound: Oc1c(Cl)cc(Cl)c(Cl)c1Cc1c(O)c(Cl)cc(Cl)c1Cl [HEXACHLOROPHENE]
Activity (HCT-116 [4]): Active
Activity (HCT-116 [5]): Active
Activity (HCT-116 [6]): Active
Activity (HCT-116 [1]): Active
Activity (HCT-116 [7]): Dose-dependent effect
Activity (HCT-116 [8]): Tde
Activity (HCT-116 [9]): Active
Activity (HCT-116 [10]): Active
Activity (HCT-116 [11]): Active
